Assay results from ChEMBL document CHEMBL1156129, “Synthesis, structure-activity relationships, and characterization of novel nonsteroidal and selective androgen receptor modulators” (J Med Chem, 2009).
Activity calls are given as the source filed them. No cut-off for these calls is given here.

How the values were obtained:
[1] = Plasma concentration in Sprague-Dawley rat at 10 mg/kg, po after 60 mins; assay type: ADME, organism-based; parameters: dose 10 mg/kg, route oral
[2] = Half life in Sprague-Dawley rat at 1 mg/kg, iv; assay type: ADME, organism-based; parameters: dose 1 mg/kg, route intravenous; conditions: in vivo
[3] = Clearance in Sprague-Dawley rat at 1 mg/kg, iv; assay type: ADME, organism-based; parameters: dose 1 mg/kg, route intravenous; conditions: in vivo
[4] = AUC (0 to infinity) in Beagle dog at 1 mg/kg, iv; assay type: ADME, organism-based, Canis lupus familiaris; parameters: dose 1 mg/kg, route intravenous, time infinity; conditions: plasma
[5] = AUC (0 to infinity) in Beagle […] at 10 mg/kg, po; assay type: ADME, organism-based, Canis lupus familiaris; parameters: time infinity, dose 10 mg/kg, route oral; conditions: plasma
[6] = Half life in Beagle dog at 1 mg/kg, iv; assay type: ADME, organism-based, Canis lupus familiaris; parameters: dose 1 mg/kg, route intravenous; conditions: in vivo
[7] = Clearance in Beagle dog at 1 mg/kg, iv; assay type: ADME, organism-based, Canis lupus familiaris; parameters: dose 1 mg/kg, route intravenous; conditions: in vivo
[8] = Volume of distribution at steady state in Beagle dog at 1 mg/kg, iv; assay type: ADME, organism-based, Canis lupus familiaris; parameters: dose 1 mg/kg, route intravenous; conditions: in vivo, read-out: Vdss
[9] = Oral bioavailability in Beagle […] at 10 mg/kg, po; assay type: ADME, organism-based, Canis lupus familiaris; conditions: in vivo
[10] = Plasma concentration in Beagle dog at 1 mg/kg, iv after 0.25 hrs; assay type: ADME, organism-based, Canis lupus familiaris; parameters: dose 1 mg/kg, route intravenous
[11] = Plasma concentration in Beagle dog at 1 mg/kg, iv after 0.5 hrs; assay type: ADME, organism-based, Canis lupus familiaris; parameters: dose 1 mg/kg, route intravenous
[12] = Plasma concentration in Beagle dog at 1 mg/kg, iv after 1 hrs; assay type: ADME, organism-based, Canis lupus familiaris; parameters: dose 1 mg/kg, route intravenous
[13] = Plasma concentration in Beagle dog at 1 mg/kg, iv after 2 hrs; assay type: ADME, organism-based, Canis lupus familiaris; parameters: dose 1 mg/kg, route intravenous
[14] = Plasma concentration in Beagle dog at 1 mg/kg, iv after 4 hrs; assay type: ADME, organism-based, Canis lupus familiaris; parameters: dose 1 mg/kg, route intravenous
[15] = Plasma concentration in Beagle dog at 1 mg/kg, iv after 6 hrs; assay type: ADME, organism-based, Canis lupus familiaris; parameters: dose 1 mg/kg, route intravenous
[16] = Plasma concentration in Beagle dog at 10 mg/kg, po after 0.25 hrs; assay type: ADME, organism-based, Canis lupus familiaris; parameters: dose 10 mg/kg, route oral
[17] = Plasma concentration in Beagle dog at 10 mg/kg, po after 0.5 hrs; assay type: ADME, organism-based, Canis lupus familiaris; parameters: dose 10 mg/kg, route oral
[18] = Plasma concentration in Beagle dog at 10 mg/kg, po after 1 hrs; assay type: ADME, organism-based, Canis lupus familiaris; parameters: dose 10 mg/kg, route oral
[19] = Plasma concentration in Beagle dog at 10 mg/kg, po after 2 hrs; assay type: ADME, organism-based, Canis lupus familiaris; parameters: dose 10 mg/kg, route oral
[20] = Plasma concentration in Beagle dog at 10 mg/kg, po after 6 hrs; assay type: ADME, organism-based, Canis lupus familiaris; parameters: dose 10 mg/kg, route oral
Rattus norvegicus [21] = test: Anabolic effect in castrated rat levator ani muscle assessed as reversal of ORX-induced atrophy at 1 mg/kg/day sc using osmotic pump after 14 days; assay type: functional; conditions: route subcutaneous
Method in brief: (§1)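 Orchiectomized male rats received compound by subcutaneous osmotic pump for 14 days at 0.1-3 (mg/kg)/day. […] Levator ani and ventral prostate were weighed after 2 weeks and compared with sham-operated vehicle-treated controls, expressed as reversal of ORX-induced atrophy.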

Rattus norvegicus [22] = test: Androgenic effect in castrated rat prostate assessed as reversal at 0.3 to 3 mg/kg/day sc using osmotic pump after 14 days; assay type: functional, Prostate gland; conditions: route subcutaneous; method in brief: as §1
[23] = Agonist activity at androgen receptor LBD T877A mutant in mouse NIH3T3 cells transiently transfected with beta-galactosidase reporter gene assessed as cellular transformation by R-SAT assay; assay type: functional, cell-based
Method in brief: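 AR expression vector transiently co-transfected (Polyfect) with β-galactosidase and coactivators SRC1, DRIP205 and GRIP1 into NIH-3T3 fibroblasts at 60-70% confluency. ONPG substrate added, absorbance read at 420 nm. EC50 from a hyperbolic fit. Mean ± SEM of three or more independent experiments.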

[24] = Binding affinity to androgen receptor LBD T877A mutant in hamster DDT cells by scintillation counting; assay type: cell-based, Cricetinae
Liver microsomes [25] = test: Metabolic stability in human liver microsomes assessed as intrinsic clearance; assay type: ADME, Microsome
Liver microsomes [26] = test: Metabolic stability in rat liver microsomes assessed as intrinsic clearance; assay type: ADME, Microsome
[27] = Plasma concentration in Sprague-Dawley rat at 1 mg/kg, iv after 1 min; assay type: ADME, organism-based; parameters: dose 1 mg/kg, route intravenous
[28] = Plasma concentration in Sprague-Dawley rat at 1 mg/kg, iv after 10 mins; assay type: ADME, organism-based; parameters: dose 1 mg/kg, route intravenous
[29] = Plasma concentration in Sprague-Dawley rat at 1 mg/kg, iv after 30 mins; assay type: ADME, organism-based; parameters: dose 1 mg/kg, route intravenous
[30] = Plasma concentration in Sprague-Dawley rat at 1 mg/kg, iv after 60 mins; assay type: ADME, organism-based; parameters: dose 1 mg/kg, route intravenous
[31] = Plasma concentration in Sprague-Dawley rat at 1 mg/kg, iv after 120 mins; assay type: ADME, organism-based; parameters: dose 1 mg/kg, route intravenous
[32] = Plasma concentration in Sprague-Dawley rat at 1 mg/kg, iv after 360 mins; assay type: ADME, organism-based; parameters: dose 1 mg/kg, route intravenous
[33] = Plasma concentration in Sprague-Dawley rat at 1 mg/kg, iv after 480 mins; assay type: ADME, organism-based; parameters: dose 1 mg/kg, route intravenous
[34] = Plasma concentration in Sprague-Dawley rat at 10 mg/kg, po after 30 mins; assay type: ADME, organism-based; parameters: dose 10 mg/kg, route oral
Rattus norvegicus [35] = test: Androgenic effect in rat ORX model assessed as reversal of testosterone propionate-induced prostate weight treated at 10 mg/kg, po; assay type: functional, organism-based; parameters: dose 10 mg/kg; conditions: Prostate gland
[36] = Oral bioavailability in dog; assay type: ADME, organism-based, Canis lupus familiaris; conditions: in vivo
[37] = Oral bioavailability in Sprague-Dawley rat at 10 mg/kg, po; assay type: ADME, organism-based; conditions: in vivo
[38] = Cmax in Beagle dog at 10 mg/kg, po; assay type: ADME, organism-based, Canis lupus familiaris; parameters: dose 10 mg/kg, route oral; conditions: in vivo

## Cc1c(N2[C@@H]3CC[C@H]2C[C@@](C)(O)C3)ccc(C#N)c1Cl
[1]
  concentration at 1 h: 263 ng/mL
[2]
  half-life: 148 min
[3]
  clearance: 24.4 mL/min/kg
[4]
  AUC(0-inf): 394 ng·h/mL
[5]
  AUC(0-inf): 2210 ng·h/mL
[6]
  half-life: 126 min
[7]
  clearance: 42 mL/min/kg
[8]
  Vd: 6.1 L/kg
[9]
  bioavailability: 56%
[10]
  concentration at 0.25 h: 231 ng/mL
[11]
  concentration at 0.5 h: 190 ng/mL
[12]
  concentration at 1 h: 89.3 ng/mL
[13]
  concentration at 2 h: 49.5 ng/mL
[14]
  concentration at 4 h: 18.5 ng/mL
[15]
  concentration at 6 h: 9.5 ng/mL
[16]
  concentration at 0.25 h: 835 ng/mL
[17]
  concentration at 0.5 h: 592 ng/mL
[18]
  concentration at 1 h: 408 ng/mL
[19]
  concentration at 2 h: 270 ng/mL
[20]
  concentration at 6 h: 104 ng/mL
Rattus norvegicus [21]
  Activity: 67%
Rattus norvegicus [22]
  Activity: 21%
[23]
  EC50: 0.398 nM
[24]
  pKi: 5.5
Liver microsomes [25]
  CL: 28 uL/ml.millig
Liver microsomes [26]
  CL: 72 uL/ml.millig
[27]
  concentration at 1 min: 824 ng/mL
[28]
  concentration at 10 min: 447 ng/mL
[29]
  concentration at 0.5 h: 234 ng/mL
[30]
  concentration at 1 h: 137 ng/mL
[31]
  concentration at 2 h: 74.3 ng/mL
[32]
  concentration at 6 h: 23.5 ng/mL
[33]
  concentration at 8 h: 14.9 ng/mL
[34]
  concentration at 0.5 h: 314 ng/mL
Rattus norvegicus [35]
  Activity: Active
[36]
  bioavailability: 56%
[37]
  bioavailability: 38%
[38]
  Cmax: 835 ng/mL
